Laboratory results: ChEMBL document CHEMBL4011643, “Triaryl Benzimidazoles as a New Class of Antibacterial Agents against Resistant Pathogenic Microorganisms” (J Med Chem, 2017)
Converted amounts (≈) assume the structure as drawn.

Legend:
[1] = Stabilization of FAM/TAMRA-labeled AT-rich DNA duplex (unknown origin) assessed as change in melting temperature at 5 uM by FRET-based assay
How it was run: (§1)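 FRET melting of a FAM/TAMRA-labelled AT-rich oligonucleotide, 400 nM working solution in 50 mM potassium, 50 mM cacodylate, pH 7.4. DNA was annealed at 85 °C for 6 min, then held at 25 °C for 5 h, and mixed 1:1 with sample. Fluorescence was read every 0.5 °C from 30 to 100 °C, with a 30 s hold per step. ΔTm is measured against the blank, in triplicate.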

[2] = Stabilization of FAM/TAMRA-labeled AT-rich DNA duplex (unknown origin) assessed as change in melting temperature at 1 uM by FRET-based assay; how it was run: as §1
Staphylococcus aureus [3] = experiment: Antibacterial activity against methicillin-resistant Staphylococcus aureus MRSA252 after 20 hrs by broth microdilution method; assay type: functional; conditions: MRSA252, 20 h
How it was run: (§2)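 Broth microdilution in Tryptic Soy Broth; growth read as OD600 after 20 h. MIC taken as the lowest drug concentration giving OD600 below 0.1. Run in triplicate.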

Staphylococcus aureus [4] = experiment: Antibacterial activity against methicillin-sensitive Staphylococcus aureus ATCC 9144 after 20 hrs by broth microdilution method; assay type: functional; conditions: ATCC 9144, 20 h
How it was run: (§3)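 Broth microdilution in Tryptic Soy Broth, done in triplicate. Growth was read as OD600 after 20 h. MIC is the lowest drug concentration giving OD600 below 0.1.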

Enterococcus faecium = experiment: Antibacterial activity against vancomycin-resistant Enterococcus faecium NCTC 12204 after 20 hrs by broth microdilution method; assay type: functional; conditions: NCTC 12204, 20 h; how it was run: as §2
Staphylococcus aureus [5] = experiment: Antibacterial activity against methicillin-resistant Staphylococcus aureus EMRSA-15 after 20 hrs by broth microdilution method; assay type: functional; conditions: EMRSA-15, 20 h; how it was run: as §2
Enterococcus faecalis [6] = experiment: Antibacterial activity against vancomycin-resistant Enterococcus faecalis NCTC 12201 after 20 hrs by broth microdilution method; assay type: functional; conditions: NCTC 12201, 20 h; how it was run: as §2
Enterococcus faecalis [7] = experiment: Antibacterial activity against vancomycin-sensitive Enterococcus faecalis NCTC 775 after 20 hrs by broth microdilution method; assay type: functional; conditions: NCTC 775, 20 h; how it was run: as §3

## Cn1cc(NC(=O)c2cc(NC(=O)CN=C(N)N)cn2C)cc1C(=O)NCCC(=N)N [NETROPSIN]
[1]
  deltaTm: 22.2 °C
[2]
  deltaTm: 16.5 °C

## CC1(C)S[C@@H]2[C@H](NC(=O)[C@H](N)c3ccc(O)cc3)C(=O)N2[C@H]1C(=O)O [AMOXICILLIN]
Staphylococcus aureus [3]
  MIC: > 128 µg/mL
Staphylococcus aureus [4]
  MIC: 1 µg/mL (≈ 2.74 µM)
Enterococcus faecium
  MIC: 16 µg/mL (≈ 43.8 µM)
Staphylococcus aureus [5]
  MIC: 128 µg/mL (≈ 350 µM)
Enterococcus faecalis [6]
  MIC: 0.5 µg/mL (≈ 1.37 µM)
Enterococcus faecalis [7]
  MIC: 0.5 µg/mL (≈ 1.37 µM)

## Cc1nc2cc(C(=O)NCCCN(C)C)ccc2n1-c1ccc(-c2cccc(N)c2)cn1
Staphylococcus aureus [5]
  MIC: > 128 µg/mL
Enterococcus faecalis [6]
  MIC: > 128 µg/mL

## Cc1nc2cc(C(=O)NCCCN(C)C)ccc2n1-c1ccc(-c2cccc(NC(=O)c3ccccc3)c2)cn1
Staphylococcus aureus [5]
  MIC: > 128 µg/mL
Enterococcus faecalis [6]
  MIC: > 128 µg/mL
